CHO parental Ca: signal in parental CHO cells, OX1R antagonist counter-screen | parental CHO-K1, ATP-induced calcium, Fluo-8 fluorescence | 330,000 tested, 0.63% active | inhibition, % at 5.6 µM | AID 463079;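 active = inhibition above that plate's mean sample inhibition plus 3 SD, cut at about 26% in these data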;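 note: 0% = ATP-challenged DMSO wells and 100% = DMSO wells without ATP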
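Test system: untransfected parental CHO cell line; also added: ATP stimulus; dosing: 5.6 µM, single dose; signal: calcium-sensitive Fluo-8 fluorescence; measure: percent inhibition of ATP-evoked calcium rise, normalized to controls; benchmarks: low control ATP plus DMSO, high control DMSO only; replication: one well per compound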
OX1R antag-1: antagonists of human orexin 1 receptor. O43613. CHO/OX1R cells, Fluo-8 calcium fluorescence, orexin A. inhibition, % at 5 µM. 330,000 tested, 0.43% active. AID 434989;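 active = inhibition above its plate's threshold, mean inhibition of all tested compounds on the plate plus 3 SD, cut at about 37% in these data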;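 note: 0% = orexin A challenge wells and 100% = SB-334867-A antagonist wells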
Target sequence (O43613 whole entry, looked up): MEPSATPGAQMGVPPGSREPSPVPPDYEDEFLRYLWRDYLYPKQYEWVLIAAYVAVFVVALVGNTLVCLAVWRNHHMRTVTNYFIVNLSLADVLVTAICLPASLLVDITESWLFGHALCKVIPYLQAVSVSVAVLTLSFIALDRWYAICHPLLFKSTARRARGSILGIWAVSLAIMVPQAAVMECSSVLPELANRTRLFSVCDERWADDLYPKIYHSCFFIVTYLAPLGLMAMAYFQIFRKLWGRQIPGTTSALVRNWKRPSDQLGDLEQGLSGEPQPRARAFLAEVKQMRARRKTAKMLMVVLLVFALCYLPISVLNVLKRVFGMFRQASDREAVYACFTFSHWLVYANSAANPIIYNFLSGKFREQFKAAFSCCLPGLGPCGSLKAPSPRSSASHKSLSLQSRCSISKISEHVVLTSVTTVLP
TAAR1 antagonist: antagonists of human TAAR1. inhibition, % at 3 µM. 360,000 tested, 1.5% active. CHO RD-HGA16 TAAR1, Fluo-8 calcium fluorescence, antagonist;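 active = inhibition above a per-plate cutoff, the mean inhibition of test compounds on that plate plus 3 SD, cut at about 49% in these data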;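 note: 0% = DMSO plus EC80 beta-PEA response and 100% = DMSO alone without agonist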
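test system = CHO RD-HGA16 cells bearing hTAAR1 | replication = singlicate | controls = DMSO-only wells and EC80 β-PEA-stimulated wells | reagent = EC80 β-phenethylamine stimulus | read-out basis = percent inhibition of PEA-evoked calcium signal, max/basal emission ratio | schedule = seeding 17-24 h prior, 75-min 37 °C, 30-min RT dye loading | signal = kinetic Fluo-8 calcium fluorescence measurement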
OX1R antag-2: antagonists of human orexin 1 receptor (OX1R); O43613; inhibition, % at 6.6 µM; OX1R-expressing cells, FRET antagonist read-out; 330,000 tested, 1.8% active; in the data active = inhibition mostly above about 38%, no sharp cut-off; inactive = mostly below about 40%;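 note: 0% = agonist challenge alone and 100% = reference antagonist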
TAAR1 ag: human TAAR1 agonism; activation, % at 3 µM; CHO RD-HGA16 TAAR1, Fluo-8 calcium fluorescence; vehicle wells 0%, saturating PEA agonist 100%; Q96RJ0; 360,000 tested, 0.99% active;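 active = activation above the mean activation of all test compounds in the run plus 3 SD, cut at about 38% in these data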
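test system = CHO RD-HGA16 cells carrying human TAAR1 plus Gα16 | schedule = 17-24 h seeding, 75 min 37 °C dye, 30 min RT | compound dosing = 3 µM single concentration | control set = DMSO and PEA EC100 | replicates = n 1 | signal = Fluo-8 fluorescence, 5 s baseline then 140 s kinetic read | measure = percent activation vs PEA EC100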
An asterisk follows results filed as active; . = not tested or not shown. Hits are enriched below; roughly 4% of the tested compounds scored in any of these assays.

SMILES	CHO parental Ca	OX1R antag-1	TAAR1 antagonist	OX1R antag-2	TAAR1 ag
CN(C)c1ccc(-c2ccc3oc(-c4ccsc4)cc(=O)c3c2)cn1	-17.7	-4.4	0.9	57.4*	4.0
O=C1CN(C(=O)COC(=O)c2cc(Cl)ccc2[N+](=O)[O-])c2ccccc2N1	.	.	-10.6	.	7.7
CC12CCC(C)(O1)C1C(=O)N(c3nccs3)C(=O)C12 (stereo not drawn)	.	.	-16.1	.	1.4
COC(=O)[C@]12CCCCC=C1N(CCc1ccc(OC)c(OC)c1)C(=O)[C@H](CC(=O)N1CCSCC1)C2	.	.	60.6*	.	12.2
Cc1ccc(SCCNC(=S)Nc2cc(C)cc(C)c2)cc1	-13.2	-3.1	65.0*	44.0	10.7
COc1ccccc1-c1ccc(SCc2ccc([N+](=O)[O-])cc2)nn1	-9.8	-34.6	-1.1	6.8	-1.3
CCOC(=O)C1=C(C)c2ccccc2N(C(=O)OC)C1(C)C(=O)OCC (stereo not drawn)	-17.7	18.8	3.8	32.7*	1.9
CCCCCCc1cc2cc(C(=O)NC)c(=N)oc2cc1O	-11.1	-16.0	5.0	52.6	24.3
CN(C)C(CNC(=O)c1ccc2c(c1)S(=O)(=O)c1ccccc1C2=O)c1ccco1 (stereo not drawn)	-18.0	-26.2	15.2	74.3*	4.4
COc1ccc(CNc2nc(NCc3ccc(OC)c(OC)c3)n(C(=O)c3cccs3)n2)cc1OC	5.8	-0.9	-34.9	44.3*	10.3
COC(=O)COc1ccc(S(=O)(=O)NCc2ccc3c(c2)OCO3)cc1	-3.2	-6.4	9.5	-5.4	7.9
COCCCNC(=O)CN1C(=O)/C(=C/c2ccccc2)Sc2ccccc21	0.6	-4.3	2.9	67.8*	3.0
Cc1ccc(-n2nnnc2SCC(=O)c2cc(C)n(CC3CCCO3)c2C)cc1 (stereo not drawn)	-10.6	-15.7	-7.5	10.2	16.9
CCOC(=O)C1CCN(c2cc3c(cc2NC(=O)c2ccccc2F)n(C)c(=O)n3C)CC1	-27.2	-33.5	7.3	6.5	4.3
CCN(CC(=O)Nc1cc(Cl)ccc1C)C(=O)c1ccc2c(=O)n3c(nc2c1)CCC3	-17.6	-36.3	-5.0	3.7	0.3
COc1ccccc1NS(=O)(=O)c1cccc(C(=O)N2CCCCCC2)c1	.	.	9.7	.	1.0
CC(=O)c1cc(F)c(N2CCN(C(=O)Cc3ccccc3)CC2)cc1C	36.3	58.5*	23.6	69.7	10.7
Cc1cc(C(=O)CSc2nc3ccccc3[nH]2)c(C)n1CC1CCCO1 (stereo not drawn)	85.1*	59.0*	72.4*	54.4*	31.7
N#CCCN(Cc1cccnc1)CN1C(=O)c2ccccc2C1=O	.	.	13.8	.	-0.4
O=C(C1CCCN1S(=O)(=O)c1cccc2cccnc12)N1CCc2ccccc21 (stereo not drawn)	-2.2	-6.0	-9.1	47.3*	1.5
CCCCNS(=O)(=O)c1ccc2nc(SCC(=O)Nc3sccc3C#N)[nH]c2c1	46.5*	54.5*	47.5	76.1*	27.7
CCCCN(C(=O)/C=C/c1ccco1)c1c(N)n(Cc2ccccc2)c(=O)[nH]c1=O	-13.8	-25.1	-27.0	11.0	4.0
COc1ccc(NC(=S)c2ccncc2)cc1	-8.1	-11.5	3.2	16.0	41.4*
COc1ccc(CCNCc2ccc(OCc3ccc(Cl)nc3)c(OC)c2)cc1OC	-25.4	-31.0	16.4	0.7	10.1
CCOC(=O)C1=C(COC(=O)/C=C/c2ccc(F)cc2)NC(=O)NC1C (stereo not drawn)	.	.	55.3*	.	18.4
SMILES	CHO parental Ca	OX1R antag-1	TAAR1 antagonist	OX1R antag-2	TAAR1 ag
CCOC(=O)N1CCN(c2cc(NCCC(=O)O)c3c4c(onc24)-c2ccccc2C3=O)CC1	-17.4	-27.5	.	73.5*	.
CCNc1nc(NCC)nc(N/N=C/c2ccc([N+](=O)[O-])o2)n1	-6.1	15.7	22.6	53.8*	4.0
COc1ccc(NC(=O)COC(=O)CCCC2=NS(=O)(=O)c3ccccc3N2)cc1	3.6	3.0	-16.4	5.7	39.1*
CC(NC(=O)COc1ncnc2cc([N+](=O)[O-])ccc12)c1ccccc1 (stereo not drawn)	-5.0	-14.0	11.2	64.1*	1.8
CN[C@@H]1CC[C@H](c2ccc(Cl)c(Cl)c2)c2ccccc21	.	.	5.8	.	44.6*
COc1ccc(OC)c(NC(=O)c2cc3c(Cl)nc4ccccc4c3s2)c1	-20.6	-20.4	2.8	23.9	-2.6
O=[N+]([O-])c1cc([N+](=O)[O-])c2cc(-c3cccnc3)[nH]c2c1	3.9	-4.8	49.5*	9.5	19.3
O=C(COC(=O)c1ccc2c(c1)C(=O)N(CCc1ccccc1)C2=O)Nc1ccc(OC(F)F)cc1	-10.3	-18.2	15.4	18.4	13.1
O=C(O)CCCNc1cc(N2CCC3(CC2)OCCO3)c2noc3c2c1C(=O)c1ccccc1-3	-10.7	-0.1	.	65.0*	.
O=C(NCc1ccco1)C1CCN(C(=O)c2ccc([N+](=O)[O-])cc2)CC1	2.2	3.6	-10.7	53.5*	0.7
Cc1c(C(=O)NCCC2=CCCCC2)oc2ccc(S(=O)(=O)N3CCC4(CC3)OCCO4)cc12	-5.3	-0.1	60.2*	53.8	21.1
CC(=O)c1ccc(S(=O)(=O)N2CCN(CCOc3ccccc3)CC2)cc1	-18.5	-9.1	-3.2	7.6	0.4
CC1CCN(CC(=O)c2cccs2)CC1	-10.6	5.3	-21.9	19.4	1.9
COc1ccc(NC(=O)/C(Cl)=C(/Cl)S(=O)Cc2ccccc2)cn1 (stereo not drawn)	6.6	7.2	73.8*	5.8	41.1*
CCOc1ccc(CCNC(=O)c2cc3c(C)nccc3[nH]c2=O)cc1OCC	-11.6	-16.6	51.2*	25.4	12.7
O=C(NCCc1ccccc1)c1ccc(-c2ccccc2C(F)(F)F)o1	-22.6	-25.4	24.0	4.2	25.0
COc1cc(OC)cc(C(=O)NNC(=O)CCc2ccccc2)c1	-20.4	-16.9	-8.8	9.6	3.5
COc1ccc(OC)c(CC(NC(C)=O)C(=O)NC2CCN(c3cc(C)nc4ncnn34)CC2)c1 (stereo not drawn)	31.5*	-3.4	7.0	-0.5	3.8
COCCCNC(=O)C[C@H]1C[C@@]2(C(=O)OC)C(=C[C@H](C(C)C)O[C@@H]2C2CC2)N(Cc2ccccc2)C1=O	.	.	-11.1	.	-0.4
COC(=O)c1cc(C(=O)OCC(=O)NNC(=O)c2cccs2)cc([N+](=O)[O-])c1	-8.7	-17.0	-10.0	59.9*	0.0
O=C(NC1CCN(Cc2ccccc2)CC1)C1CCN(S(=O)(=O)c2cccc3nsnc23)CC1	-16.5	-19.6	18.4	71.1*	2.2
COc1ccc(-c2cc(C(=O)N3CCCC3)c3ccccc3n2)cc1	-21.4	-13.0	15.7	-1.9	7.2
Cc1ccc(NC(=S)c2ccncc2)cc1	-2.8	-6.8	-10.1	-3.8	6.5
COc1cc2c(C)nc3c(c(C)nn3-c3ccccc3)c2cc1OC	-8.5	-7.0	-19.6	19.0	0.1
C=CCSC(=S)NC1CCS(=O)(=O)C1 (stereo not drawn)	-10.9	-5.2	-0.9	10.9	0.5

Source: PubChem
